Among the data in ChEMBL document CHEMBL1154810, “Synthesis, characterization and biocidal activity of new organotin complexes of 2-(3-oxocyclohex-1-enyl)benzoic acid” (Eur J Med Chem, 2010) are MIC and IC50 values, retold here.

≈ marks a conversion by molar mass, not a printed value.

For one assay, the system named is Candida albicans. Nature of the assay: Antimicrobial activity against Candida albicans ATCC 18804 after 48 hrs. It counts as functional. The conditions noted are these: ATCC 18804, 48 h. In short, it runs like this: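 Broth microdilution MIC per NCCLS M27-A in RPMI 1640. Yeasts were pre-grown on Sabouraud medium, 24 h for C. albicans and 48 h for C. neoformans. Compound solution was added to wells, then incubated 37 °C for 48 h. Ketoconazol was the positive control and DMSO 1 and 2% in RPMI the negative controls. Triplicate runs. MIC was the lowest concentration giving an optically clear well, judged visually against the drug-free growth control.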
On to `CC(=O)N1CCN(c2ccc(OCC3COC(Cn4ccnc4)(c4ccc(Cl)cc4Cl)O3)cc2)CC1` (configuration not stated) [KETOCONAZOLE], for which the MIC amounted to 0.24 µM (≈ 0.128 µg/mL).

In the next assay the test system is HEK293. As to the kind of experiment: Cytotoxicity against HEK293 cells after 24 hrs by MTT assay.
Conditions: not given
The format is cell-based, Homo sapiens.
In turn, CHLOROTRIMETHYLSTANNANE showed an IC50 of 8 nM. In other words, the single-digit nanomolar range.
As to CHLOROTRIPHENYLSTANNANE, the half-inhibitory concentration (IC50) worked out at 10 nM.
Take DIBUTYLDICHLOROSTANNANE: the IC50 is 30 nM.
As for DICHLORODIMETHYLSTANNANE, the IC50 was 10 nM.
In the case of DICHLORODIPHENYLSTANNANE, 50 nM corresponded to half-maximal inhibition (IC50).
As to TRIBUTYLCHLOROSTANNANE, the IC50 worked out at 40 nM.

Broadly, the MIC is the smallest concentration in the dilution series that meets the test's criterion for growth inhibition. A lower MIC goes with greater potency. The IC50 is the concentration that gives 50% inhibition.
